Activity calls are given as the source filed them. No cut-off for these calls is given here.
Tests used:
[1] = species: Homo sapiens; test: Inhibition of human 20S proteasome chymotrypsin-like activity preincubated at 10 uM for 30 mins before substrate addition measured over 90 mins by fluorescence assay
[2] = test system: Mus musculus; test: Toxicity in human LNCAP cells xenografted nude mouse assessed as body weight loss at 5 mg/kg, ip twice a week for 4 weeks; assay type: organism-based; parameters: dose 5 mg/kg, route intraperitoneal; settings: in vivo, 672 h
How it was run: (§1)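 Male athymic BALB/c nude mice, six weeks old, implanted subcutaneously with LNCaP cells (2 x 10^6 cells/50 µL). At ~100 mm3 tumors, n=5/group received 5 mg/kg ip twice weekly for four weeks in 8% DMSO in HP-β-cyclodextrin and citrate. Tumor volume ((width)2 x length/2) and body weight were measured every 4 days. Tumors were excised and weighed at Day 30.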

[3] = test system: BXPC-3; test: Cytotoxicity against human BxPC3 cells after 72 hrs; assay type: functional, cell-based
How it was run: (§2)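 Adherent lines, growing in log phase in DMEM or RPMI 1640 with 10% FBS, were plated at 7,000–10,000 cells/well. Compound was added 24 h later at the final concentration. Viability was measured after 72 h by CellTiter Glo luminescence or CellTiter 96 Aqueous One absorbance.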

[4] = species: Homo sapiens; test: Induction of human 20S proteasome chymotrypsin-like activity preincubated at 10 uM for 30 mins before substrate addition measured over 90 mins by fluorescence assay
[5] = test system: BXPC-3; test: Cytotoxicity against carfilzomib-resistant human BxPC3 cells after 72 hrs; assay type: functional, cell-based
How it was run: (§3)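 Resistant BxPC-3 sublines were derived by about 6 months of stepwise increasing drug exposure. […] Compound was added 24 h after plating. Viability was read after 72 h by CellTiter Glo luminescence or CellTiter 96 Aqueous One.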

[6] = test system: RPMI8266; test: Cytotoxicity against human […] cells after 72 hrs; assay type: functional, cell-based
How it was run: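 Suspension RPMI 8226 cells were collected by centrifugation and plated at 10,000 cells/well in medium with 10% FBS. Compound was added 24 h later. Viability was read after 72 h by CellTiter Glo or CellTiter 96 Aqueous One.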

[7] = test system: Liver microsome; test: Metabolic stability in human liver microsomes; assay type: ADME
How it was run: (§4)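 Compound at 1 µM was incubated with 0.5 mg/ml microsomal protein, either pooled Balb/c mouse or pooled human. The buffer was 100 mM Tris-HCl pH 7.4 with an NADPH-generating system (isocitrate, isocitrate dehydrogenase, MgCl2, NADP+). After 5 min preincubation at 37°C, reactions ran 0, 5, 10 or 20 min and were quenched with cold acetonitrile containing phenytoin internal standard. Parent remaining was measured by LC-MS/MS.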

[8] = test system: LNCaP; test: Antitumor activity against human LNCAP cells xenografted in nude mouse assessed as tumor growth inhibition at 5 mg/kg, ip twice a week for 4 weeks; assay type: functional, organism-based; parameters: dose 5 mg/kg; how it was run: as §1
[9] = test system: LNCaP; test: Cytotoxicity against human LNCAP cells after 72 hrs; assay type: functional, cell-based; how it was run: as §2
[10] = test system: RPMI-8226; test: Inhibition of 20S proteasome chymotrypsin-like in human RPMI8226 cell extracts using Suc-LLVY-AMC as substrate preincubated at 1 to 10 uM for 30 mins before substrate addition by fluorescence assay; assay type: cell-free
How it was run: (§5)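 Cytosolic extracts of RPMI 8226 cells served as the proteasome source in place of purified enzyme. Extracts were preincubated with compound, and hydrolysis of Suc-LLVY-AMC (CT-L), Z-LLE-AMC (C-L) or Boc-LRR-AMC (T-L) was read by AMC fluorescence at ex 360/em 460 nm.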

[11] = test system: RPMI-8226; test: Inhibition of 20S proteasome caspase-like in human RPMI8226 cell extracts using Z-LLE-AMC as substrate preincubated at 1 to 10 uM for 30 mins before substrate addition by fluorescence assay; assay type: cell-free; how it was run: as §5
[12] = test system: Liver; test: Metabolic stability in Balb/c mouse liver microsomes; assay type: ADME; how it was run: as §4
[13] = test system: RPMI-8226; test: Reversible inhibition of 20S proteasome in human RPMI8226 cell extracts assessed as dissociation half life compound preincubated for 30 mins followed by 25-fold dilution by jump dilution assay; assay type: cell-based
How it was run: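 RPMI 8226 lysate (30 µg protein) was incubated with 10 µM compound for 30 min at room temperature in 20S assay buffer. Baseline Suc-LLVY-AMC hydrolysis was recorded in a cuvette, then the mixture was rapidly diluted 25-fold in assay buffer and recovery of activity was monitored.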

[14] = test system: RPMI-8226; test: Inhibition of 20S proteasome trypsin-like in human RPMI8226 cell extracts using Boc-LRR-AMC as substrate preincubated at 1 to 10 uM for 30 mins before substrate addition by fluorescence assay; assay type: cell-free; how it was run: as §5
[15] = test system: BXPC-3; test: Cytotoxicity against bortezomib-resistant human BxPC3 cells after 72 hrs; assay type: functional, cell-based; how it was run: as §3

Row | SMILES | inhibition [1] | other results
1 | Cc1ccc(OS(=O)(=O)c2cccc(C(F)(F)F)c2)c(-c2cc(-c3ccccc3)n(CC(=O)O[C@@H]3CCNC3)n2)c1 | Active | –
2 | Cc1ccc(OS(=O)(=O)c2cccc(C(F)(F)F)c2)c(-c2cc(-c3ccccc3)n(CC(=O)N(C)CC[C@@H](Oc3ccccc3)c3ccccc3)n2)c1 | Active | –
3 | Cc1ccc(OS(=O)(=O)c2cccc(C(F)(F)F)c2)c(-c2cc(-c3ccccc3)n(CC(=O)NC[C@@H]3CCCO3)n2)c1 | Active | –
4 | Cc1ccc(OC(=O)c2cccc(C(F)(F)F)c2)c(-c2cc(-c3ccccc3)n(CCN[C@@H]3CCNC3)n2)c1 | Active | –
5 | Cc1ccc(OS(=O)(=O)c2ccc(C(F)(F)F)nc2)c(-c2cc(-c3ccccc3)n(CCN[C@@H]3CCNC3)n2)c1 | Active | –
6 | CC(C)C[C@H](NC(=O)[C@H](CCc1ccccc1)NC(=O)CN1CCOCC1)C(=O)N[C@@H](Cc1ccccc1)C(=O)N[C@@H](CC(C)C)C(=O)[C@@]1(C)CO1 [CARFILZOMIB] | – | Activity [2]: Toxic
7 | Cc1ccc(OS(=O)(=O)c2cccc(C(F)(F)F)c2)c(-c2cc(-c3ccccc3)n(CC(=O)OCc3scnc3C)n2)c1 | Active | –
8 | Cc1ccc(OS(=O)(=O)c2ccc3c(c2)OCCO3)c(-c2cc(-c3ccccc3)n(CCN[C@@H]3CCNC3)n2)c1 | Active | –
9 | Cc1ccc(OS(=O)(=O)c2cccc(C(F)(F)F)c2)c(-c2cc(-c3ccccc3)n(CC(=O)NCCN3CCOCC3)n2)c1 | Active | –
10 | Cc1ccc(OS(=O)(=O)c2cccc(C(F)(F)F)c2)c(-c2cc(-c3ccccc3)n(CC(=O)N[C@@H]3CCN(C)C3)n2)c1 | Active | –
11 | Cc1ccc(OS(=O)(=O)c2cccc(C(F)(F)F)c2)c(-c2cc(C3CCCNC3)n(CCN[C@@H]3CCNC3)n2)c1 (some centres not stated) | – | Activity [3]: inactive
12 | Cc1ccc(OS(=O)(=O)c2cccc(C(F)(F)F)c2)c(-c2cc(-c3ccccc3)n(CC(=O)NC(C)(C)CO)n2)c1 | Active | –
13 | Cc1ccc(OS(=O)(=O)c2cccc(C(F)(F)F)c2)c(-c2cc(-c3ccccc3)n(CC(=O)OCc3ccccc3)n2)c1 | Active | –
14 | Cc1ccc(OS(=O)(=O)c2cccc(C(F)(F)F)c2)c(-c2cc(-c3ccccc3)n(CC(=O)O)n2)c1 | Active | –
15 | Cc1ccc(OS(=O)(=O)c2ccc(Br)cc2OC(F)(F)F)c(-c2cc(-c3ccccc3)n(CCN[C@@H]3CCNC3)n2)c1 | Active | –
16 | Cc1ccc(OS(=O)(=O)c2cccc(C(F)(F)F)c2)c(-c2cc(-c3ccccc3)n(CC(=O)OCc3cccc(O)c3C)n2)c1 | Active | –
17 | Cc1ccc(OS(=O)(=O)c2cccc(C(F)(F)F)c2)c(-c2cc(C3CCCCC3)n(CCN[C@@H]3CCNC3)n2)c1 | – | Activity [3]: inactive
18 | Cc1ccc(OS(=O)(=O)c2cc(F)c(Br)c(F)c2)c(-c2cc(-c3ccccc3)n(CCN[C@@H]3CCNC3)n2)c1 | Active | –
19 | Cc1ccc(OS(=O)(=O)c2cccc(C(F)(F)F)c2)c(-c2cc(C3CCCN(C(=O)N[C@@H]4CCNC4)C3)n(CCN[C@@H]3CCNC3)n2)c1 (some centres not stated) | – | Activity [3]: inactive

Row | SMILES | inhibition [1] | other results
20 | Cc1ccc(OS(=O)(=O)c2ccc(F)c([N+](=O)[O-])c2)c(-c2cc(-c3ccccc3)n(CCN[C@@H]3CCNC3)n2)c1 | Active | Activity [4]: 200%
21 | Cc1ccc(OS(=O)(=O)c2cccc(C(F)(F)F)c2)c(-c2cc(-c3ccccc3)n(CC(=O)N[C@@H]3CCNC3)n2)c1 | Active | Activity [5]: Active; Activity [6]: Active; Stability [7]: Stable; TGI [8]: Active; Activity [9]: Active; inhibition [10]: Active; inhibition [11]: Active; Stability [12]: Stable; Activity [2]: Non-toxic; T1/2 [13]: 3.2 min; Activity [3]: Active; inhibition [14]: inactive; Activity [15]: Active
22 | Cc1ccc(OS(=O)(=O)c2cccc(C(F)(F)F)c2)c(-c2cc(-c3ccccc3)n(CC(=O)N[C@@H]3CCN(C(=O)CN4CCOCC4)C3)n2)c1 | Active | –
23 | CCOCCS(=O)(=O)Oc1ccc(C)cc1-c1cc(-c2ccccc2)n(CCN[C@@H]2CCNC2)n1 | Active | –
24 | Cc1ccc(OS(=O)(=O)c2cccc(C(F)(F)F)c2)c(-c2cc(-c3ccccc3)n(CC(=O)NCC(C)(C)C)n2)c1 | Active | –
25 | Cc1ccc(OS(=O)(=O)c2cccc(C(F)(F)F)c2)c(-c2cc(-c3ccccc3)n(CC(=O)NCc3ccccc3)n2)c1 | Active | –
26 | Cc1ccc(OS(=O)(=O)c2cccc(C(F)(F)F)c2)c(-c2cc(-c3ccccc3)n(CC(=O)NCc3cnccn3)n2)c1 | Active | –
27 | Cc1ccc(OS(=O)(=O)c2cccc(C(F)(F)F)c2)c(-c2cc(-c3ccccc3)n(CC(=O)N[C@H]3CCNC3)n2)c1 | Active | –
28 | Cc1ccc(OS(=O)(=O)c2cccc(C(F)(F)F)c2)c(-c2cc(-c3ccccc3)n(CC(=O)N(C)C)n2)c1 | Active | –
29 | Cc1ccc(OS(=O)(=O)c2cccc(C(F)(F)F)c2)c(-c2cc(-c3ccccc3)n(CC(=O)NCCCN3CCCC3=O)n2)c1 | Active | –
30 | CC(C)=CCOC(=O)Cn1nc(-c2cc(C)ccc2OS(=O)(=O)c2cccc(C(F)(F)F)c2)cc1-c1ccccc1 | Active | –
31 | CC(=O)N1CC[C@@H](NC(=O)Cn2nc(-c3cc(C)ccc3OS(=O)(=O)c3cccc(C(F)(F)F)c3)cc2-c2ccccc2)C1 | Active | –
32 | Cc1ccc(OCc2cccc(C(F)(F)F)c2)c(-c2cc(-c3ccccc3)n(CCN[C@@H]3CCNC3)n2)c1 | Active | –
33 | Cc1ccc(OS(=O)(=O)c2cccc(C(F)(F)F)c2)c(-c2cc(-c3ccccc3)n(CC(=O)N[C@@H]3CCN(C(=O)CCc4ccccc4)C3)n2)c1 | Active | –
34 | Cc1ccc(OS(=O)(=O)c2cccc(Cl)c2)c(-c2cc(-c3ccccc3)n(CCN[C@@H]3CCNC3)n2)c1 | Active | –
35 | Cc1ccc(OS(=O)(=O)c2cccc(C(F)(F)F)c2)c(-c2cc(-c3ccccc3)n(CC(=O)OCc3ccc(C)o3)n2)c1 | Active | –
36 | CC1=C(COC(=O)Cn2nc(-c3cc(C)ccc3OS(=O)(=O)c3cccc(C(F)(F)F)c3)cc2-c2ccccc2)Cc2ccccc21 | Active | Activity [4]: 200%
37 | Cc1ccc(OS(=O)(=O)c2cccc(C(F)(F)F)c2)c(-c2cc(-c3ccccc3)n(CC(=O)OCc3cc(C)on3)n2)c1 | Active | –
